The values below come from ChEMBL document CHEMBL1153905, “Functionalized 3-benzylidene-indolin-2-ones: inducers of NAD(P)H-quinone oxidoreductase 1 (NQO1) with antiproliferative activity” (Bioorg Med Chem, 2009).

The structures appear in SMILES notation.

For data set [1], the target named is T1, CYP1A1 (Mus musculus, UniProt P00184).
T1 sequence (P00184 whole entry): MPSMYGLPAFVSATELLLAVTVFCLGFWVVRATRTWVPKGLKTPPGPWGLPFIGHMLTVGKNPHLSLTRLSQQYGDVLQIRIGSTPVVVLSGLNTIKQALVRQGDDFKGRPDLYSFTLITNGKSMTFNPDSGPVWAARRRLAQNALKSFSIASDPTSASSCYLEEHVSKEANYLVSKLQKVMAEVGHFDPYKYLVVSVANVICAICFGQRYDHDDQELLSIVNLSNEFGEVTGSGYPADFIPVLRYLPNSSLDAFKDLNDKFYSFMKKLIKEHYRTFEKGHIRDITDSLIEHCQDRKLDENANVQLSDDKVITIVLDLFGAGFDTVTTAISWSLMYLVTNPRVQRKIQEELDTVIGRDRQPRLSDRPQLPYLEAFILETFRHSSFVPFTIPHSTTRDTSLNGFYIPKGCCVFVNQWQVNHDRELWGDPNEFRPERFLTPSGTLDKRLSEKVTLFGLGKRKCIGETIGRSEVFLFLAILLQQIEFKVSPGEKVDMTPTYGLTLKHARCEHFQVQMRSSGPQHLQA
Description: Induction of CYP1A1 activity in mouse Hepa-1c1c7 cells assessed as induction ratio at 7.5 uM after 48 hrs by EROD assay relative to control. Format: ADME, cell-based. Summed up:
(§1)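 Hepa1c1c7 cells were seeded at 10,000 per well and grown 24 h. They were then exposed 48 h to compound (final DMSO 0.5% v/v) at about 4 × the NQO1 CD. After a PBS wash, cells got 5 µM 7-ethoxyresorufin plus 2 mM salicylamide in medium, 37 °C, 40 min. Resorufin was read at ex 530/em 590 nm, corrected for compound fluorescence. Ratio = (F treated − blank)/(F DMSO control − blank); mean ± SD, n = 3.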

A short description of data set [2]: Cytotoxicity against mouse Hepa-1c1c7 cells after 48 hrs by MTT assay. The format is cell-based. The following applies: hepa-1c1c7, 48 h. Summed up:
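Murine hepatoma cells in α-MEM with 10% heat- and charcoal-treated fetal calf serum, passages 6–17; MTT read-out as for the cancer lines but with 48 h compound exposure. Highest concentration tested 25 µM. IC50 from survival-versus-concentration curve; mean and SD, n = 3.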

The target in data set [3] is NAD(P)H dehydrogenase [quinone] 1 (Mus musculus) (UniProt Q64669). Nature of the data set: Induction of NQO1 activity in mouse Hepa-1c1c7 cells assessed as induction ratio at 7.5 uM after 48 hrs by MTT assay relative to control. The format is cell-based. Summed up:
(§2)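 Hepa1c1c7 cells, 10,000 per well, 24 h, were then treated 48 h (DMSO ≤0.5%). Digitonin/EDTA lysates were assayed for menadione-dependent MTT-formazan formation using a G6P/G6PDH NADPH-generating mix with FAD at pH 7.4. The reaction ran 5 min, was stopped with dicoumarol, and read at A590. Degree of induction = (A test − blank)/(A control − blank). Ratios were read off the induction–concentration plot at the EROD test concentration.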

The target in data set [4] is T1, CYP1A1. Description: Induction of CYP1A1 activity in mouse Hepa-1c1c7 cells assessed as induction ratio at 2.5 uM after 48 hrs by EROD assay relative to control. The format is ADME, cell-based. Summed up:
as §1

Data set [5] has as its target NAD(P)H dehydrogenase [quinone] 1 (Mus musculus) (UniProt Q64669). Nature of the data set: Induction of NQO1 activity in mouse Hepa-1c1c7 cells assessed as induction ratio at 2.5 uM after 48 hrs by MTT assay relative to control. The format is cell-based. Summed up:
as §2

Data set [6] concerns HCT-116. Description: Antiproliferative activity against human HCT116 cells after 72 hrs by MTT assay. The settings on record: HCT-116, 72 h. The format is functional, cell-based. Summed up:
(§3)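 Cells seeded at 10,000 (MCF7), 4000 (HCT116) or 5000 (CCL186) per well and grown 24 h; MCF7 and CCL186 in EMEM with pyruvate, glutamine, 10% FBS; HCT116 in McCoy's 5A with 10% FBS. Compounds from DMSO stocks (≤1% DMSO final), 72 h exposure; MTT 0.5 mg/ml for 3 h, formazan in DMSO read at 590 nm. IC50 from sigmoidal survival curve, three separate occasions.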

Data set [7] deals with MCF7. Description: Antiproliferative activity against human MCF7 cells after 72 hrs by MTT assay. The format is functional, cell-based. The settings on record: MCF7, 72 h. Summed up:
as §3

Data set [8] in a line: Antiproliferative activity against human CCL186 cells after 72 hrs by MTT assay. The format is cell-based. The following applies: CCL186, 72 h. Summed up:
as §3

Data set [9] relates to MCF7. Description: Selectivity ratio of IC50 for human CCL186 cells to IC50 for human MCF7 cells. Summed up: (§4)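 MTT assay. MCF7 and CCL186 cells were grown in EMEM/10% FBS, HCT116 in McCoy's 5A/10% FBS. Seeding was 10,000 (MCF7), 4000 (HCT116) and 5000 (CCL186) cells per well, 24 h. Compound exposure was 72 h, DMSO ≤1% final. MTT 0.5 mg/ml for 3 h, formazan dissolved in DMSO, A590. IC50 came from sigmoidal survival curves, with 3 separate occasions per concentration. Ratio = IC50 CCL186 / IC50 of the cancer line.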

The nature of data set [10]: Selectivity ratio of IC50 for human CCL186 cells to IC50 for human HCT116 cells. Format: ADME, cell-based, HCT-116. The settings on record: CCL186 cells and HCT116 cells, read-out: Ratio IC50. Summed up:
as §4

For data set [11], the system named is HCT-116. Nature of the data set: Cell cycle arrest in human HCT116 cells released from G1 block assessed as accumulation at sub G1 phase at 15 uM after 24 hrs by flow cytometry. The format is functional.
Data set [12] relates to HCT-116. Description: Cell cycle arrest in human HCT116 cells released from G2 block assessed as accumulation at sub G1 phase at 15 uM after 24 hrs by flow cytometry. Format: functional.
The test system of data set [13] is HCT-116. Description: Cell cycle arrest in human HCT116 cells released from G1 block assessed as accumulation at G1 phase at 15 uM after 24 hrs by flow cytometry. Format: functional.
Data set [14] relates to HCT-116. Nature of the data set: Cell cycle arrest in human HCT116 cells released from G2 block assessed as accumulation at G1 phase at 15 uM after 24 hrs by flow cytometry. The format is functional.
Data set [15] has as its system HCT-116. Description: Cell cycle arrest in human HCT116 cells released from G1 block assessed as accumulation at S phase at 15 uM after 24 hrs by flow cytometry. The format is functional.
The subject of data set [16] is HCT-116. Description: Cell cycle arrest in human HCT116 cells released from G2 block assessed as accumulation at S phase at 15 uM after 24 hrs by flow cytometry. Format: functional.
Data set [17] has as its system HCT-116. Description: Cell cycle arrest in human HCT116 cells released from G1 block assessed as accumulation at G2/M phase at 15 uM after 24 hrs by flow cytometry. Format: functional.
The subject of data set [18] is HCT-116. Description: Cell cycle arrest in human HCT116 cells released from G2 block assessed as accumulation at G2/M phase at 15 uM after 24 hrs by flow cytometry. The format is functional.
Data set [19] addresses NAD(P)H dehydrogenase [quinone] 1 (Mus musculus) (UniProt Q64669). Nature of the data set: Induction of NQO1 activity in mouse Hepa-1c1c7 cells assessed as induction ratio at 1 uM after 48 hrs by MTT assay relative to control. Format: cell-based. Summed up: as §2
The target of data set [20] is T1, CYP1A1. Nature of the data set: Induction of CYP1A1 activity in mouse Hepa-1c1c7 cells assessed as induction ratio at 1 uM after 48 hrs by EROD assay relative to control. Format: ADME, cell-based. Summed up:
(§5)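 About 10,000 Hepa1c1c7 cells/well cultured 24 h, then compound (0.5% DMSO final) for 48 h, at roughly 4 × the concentration doubling NQO1 activity. After PBS wash, cells given 5 µM 7-ethoxyresorufin plus 2 mM salicylamide, 37 °C, 40 min; resorufin fluorescence ex 530/em 590 nm, corrected for compound fluorescence. Ratio = (treated − blank)/(DMSO control − blank); mean ± SD, n = 3.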

Data set [21] addresses T1, CYP1A1. Description: Induction of CYP1A1 activity in mouse Hepa-1c1c7 cells assessed as induction ratio at 5 nM after 48 hrs by EROD assay relative to control. Format: ADME, cell-based. Summed up: as §1
Data set [22] addresses NAD(P)H dehydrogenase [quinone] 1 (Mus musculus) (UniProt Q64669). Nature of the data set: Induction of NQO1 activity in mouse Hepa-1c1c7 cells assessed as induction ratio at 5 nM after 48 hrs by MTT assay relative to control. Format: cell-based. Summed up:
as §2

Data set [23] is described as follows: Ratio of induction of NQO1 activity to induction of CYP1 activity in mouse Hepa-1c1c7 cells at 5 nM after 48 hrs.
Data set [24] deals with T1, CYP1A1. Description: Induction of CYP1A1 activity in mouse Hepa-1c1c7 cells assessed as induction ratio at 0.5 uM after 48 hrs by EROD assay relative to control. Format: ADME, cell-based. Summed up: as §5
Data set [25] has as its target NAD(P)H dehydrogenase [quinone] 1 (Mus musculus) (UniProt Q64669). Description: Induction of NQO1 activity in mouse Hepa-1c1c7 cells assessed as induction ratio at 0.5 uM after 48 hrs by MTT assay relative to control. Format: cell-based. Summed up: as §2

Chain of NAD(P)H dehydrogenase [quinone] 1 (Mus musculus) (Q64669 whole entry): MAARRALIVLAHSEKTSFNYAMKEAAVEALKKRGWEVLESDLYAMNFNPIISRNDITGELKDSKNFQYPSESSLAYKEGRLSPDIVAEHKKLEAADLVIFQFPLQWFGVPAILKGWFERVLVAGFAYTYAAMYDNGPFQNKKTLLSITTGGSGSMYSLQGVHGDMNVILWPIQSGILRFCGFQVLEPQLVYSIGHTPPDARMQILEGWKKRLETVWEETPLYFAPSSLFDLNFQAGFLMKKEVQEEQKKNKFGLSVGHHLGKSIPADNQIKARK

Regarding `COc1ccc(/C=C2\Nc3ccccc3C2=O)cc1O`, the fold induction at 48 h, 7.5 µM on CYP1A1 [1] came out at 1.38. The half-maximal inhibitory concentration (IC50) in data set [2] was > 25 µM. Also, the Ratio in [3] was determined as 4.21.

Regarding `COc1ccc(/C=C2/C(=O)Nc3ccccc32)c(O)c1`, the fold induction at 48 h, 2.5 µM at CYP1A1 [4] was found to be 2.35. Moreover, in data set [2], the IC50 is > 25 µM. Besides, the Ratio in [5] worked out at 3.59.

For the compound `COc1ccc2c(c1)NC(=O)/C2=C/c1ccc(OC)c(O)c1`, the IC50 is 3.7 µM with HCT-116 [6], 7.8 µM with MCF7 [7], 11.3 µM in data set [8] and 9.8 µM in [2]. The “Ratio IC50” value in the data set with MCF7 [9] amounted to 3.1. Further, the selectivity ratio in data set [10] was 1.4. In addition, the Activity worked out at 5.26% with HCT-116 [11]; 15.54% in the data set on HCT-116 [12]; 17.49% in the data set on HCT-116 [13]; 26.01% with HCT-116 [14]; 21.13% in the data set on HCT-116 [15]; 15.36% in the data set on HCT-116 [16]. Moreover, the Activity came out at 56.49% in the data set on HCT-116 [17] and 43.57% in the data set on HCT-116 [18]. Further, the Ratio in [19] was found to be 4.34. Also, on CYP1A1 [20], the fold induction at 48 h, 1 µM was found to be 1.05.

On to `O=C1Nc2ccccc2/C1=C\c1cccc(F)c1`, for which, on CYP1A1 [1], the fold induction at 48 h, 7.5 µM came out at 1.11. The IC50 in data set [2] was > 25 µM. The Ratio in data set [3] is 4.19.

In the case of `O=C1Nc2ccccc2/C1=C\c1ccc(Cl)cc1`, the fold induction at 48 h, 2.5 µM on CYP1A1 [4] was found to be 1.06. In data set [2], this compound yielded an IC50 of 6.7 µM. Also, the Ratio in [5] stood at 3.67.

Turning to `CCc1ccc(/C=C2/C(=O)Nc3ccccc32)cc1`, at CYP1A1 [1], the fold induction at 48 h, 7.5 µM was 1.08. Moreover, the IC50 in [2] is > 25 µM. Also, the Ratio in data set [3] amounted to 4.96.

In the case of `O=C1Nc2cc(C(F)(F)F)ccc2/C1=C1\C(=O)Nc2ccc(F)cc21`, the IC50 in data set [2] is > 25 µM. Besides, the fold induction at 48 h, 0.005 µM at CYP1A1 [21] is 3.72. Besides, the Ratio was found to be 3.09 in data set [22] and 0.83 in data set [23].

In data set [2], `O=C1Nc2cc(C(F)(F)F)ccc2/C1=C1\C(=O)Nc2ccc(Cl)cc21` had an IC50 of 9.8 µM. Besides, the fold induction at 48 h, 0.005 µM on CYP1A1 [21] worked out at 3.23. Also, the Ratio is 2.96 in data set [22] and 0.92 in [23].

Take `O=C1Nc2ccccc2/C1=C1\C(=O)Nc2cc(C(F)(F)F)ccc21`: the IC50 in [2] is > 25 µM. The fold induction at 48 h, 0.005 µM on CYP1A1 [21] amounted to 3.01. For the same compound, the results for the Ratio in data set [22] and in [23] were 2.99 and 0.99, respectively.

As to `COc1ccc(/C=C2/C(=O)Nc3ccccc32)cc1O`, at CYP1A1 [24], the fold induction at 48 h, 0.5 µM is 2.66. In addition, the concentration for half-maximal inhibition (IC50) in data set [2] came out at 11.9 µM. The Ratio in data set [25] is 3.13.
